Source: PubChem BioAssay (Broad Institute)
The list is not random: actives were taken first. Their share in the collection is about 2.4%.
EWS-Fli inh: blocks EWS/Fli oncoprotein-driven transcription | 350,000 compounds, 0.67% hits | A673 NR0B1-luciferase reporter, viability-normalised | inhibition, % at 12.6 µM;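 active = mean inhibition of at least 50% after viability correction, with every replicate also passing that limit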;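 also: firefly luciferase signal divided by Alamar Blue viability fluorescence both relative to DMSO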
LGR2 inh: inhibitors of bursicon-induced Drosophila LGR2 receptor cAMP signaling; HEK293 LGR2, CRE-luciferase, bursicon-stimulated, 4 h; inhibition, % at 9.99 µM; 380,000 compounds, 0.35% hits;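 active = drop in luminescence signal, shown as inhibition above about 50% in the replicate tests, limit read from the data, passing the limit was not always enough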;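 also: agonist challenge used bursicon conditioned medium at about half maximal strength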
Ecoli rRNA inh: selective bacterial rRNA inhibition in E. coli | E. coli WT GFP vs humanized-ribosome RFP mutants, fluorescence, 24 h; hits give low values; DMSO median 0, no signal -100 | GFP signal change (wild-type ribosome), % (concentration not given with the values) | 350,000 compounds, 1.6% hits;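 active = significant combined selectivity score with lowered wild-type GFP, culture density cut under 30%, mutant RFP and density less affected; inactive = any of these conditions unmet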
E-selectin induc: induces E-selectin expression in human endothelial cells; P16581; HUVEC E-selectin immunofluorescence imaging; normalized: neutral wells 0, TNF-alpha wells 100; activation, % at 7.58 µM; 260,000 compounds, 0.37% hits;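 active = mean E-selectin-positive cell signal at least 10% of the positive control, reached in at least 60% of replicates, without over 20% cell loss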
Target sequence (P16581 whole entry, looked up): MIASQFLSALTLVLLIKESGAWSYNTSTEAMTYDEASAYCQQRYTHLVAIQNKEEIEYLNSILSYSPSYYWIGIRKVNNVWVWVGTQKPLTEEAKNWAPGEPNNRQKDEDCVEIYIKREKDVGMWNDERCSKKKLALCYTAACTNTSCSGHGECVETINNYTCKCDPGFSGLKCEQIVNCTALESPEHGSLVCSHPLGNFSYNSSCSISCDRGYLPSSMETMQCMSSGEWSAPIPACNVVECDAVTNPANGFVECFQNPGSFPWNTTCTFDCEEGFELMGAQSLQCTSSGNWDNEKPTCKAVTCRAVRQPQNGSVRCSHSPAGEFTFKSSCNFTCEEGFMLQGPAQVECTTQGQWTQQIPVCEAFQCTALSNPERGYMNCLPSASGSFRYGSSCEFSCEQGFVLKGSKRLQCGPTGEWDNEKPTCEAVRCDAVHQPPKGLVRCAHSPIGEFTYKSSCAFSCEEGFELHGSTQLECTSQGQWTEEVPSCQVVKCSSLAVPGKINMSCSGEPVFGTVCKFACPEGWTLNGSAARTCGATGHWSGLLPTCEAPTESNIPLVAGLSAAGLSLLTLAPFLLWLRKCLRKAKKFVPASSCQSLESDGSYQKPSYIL
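System: HUVEC, human umbilical vein endothelial cells; quantity: 3,000 cells/well; buffer or medium: EGM-2 medium, gelatin-coated wells; dosing: single-point compound dose; detection: immunofluorescence imaging; evaluation: % PE-positive cells; benchmarks: TNF-alpha, DMSO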
DNA binding: binds DNA displacing acridine orange | shares compounds with EWS-Fli inh | salmon sperm DNA acridine orange fluorescence polarization | AC35, µM (titrated, usually from 68 µM) | 640 compounds, 2% hits | AID 720586;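 active = fitted curve reaches a 35% signal fall AC35 below twice the sample's top valid tested dose, actives reach about 48 µM in these data; inactive = the rest, including activity in the rising direction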;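 also: lower polarization ratio signals compound binding to DNA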
A number is an active result; – = inactive; ? = inconclusive; · = no result given; ! = a repeat was not active.

SMILES	EWS-Fli inh	LGR2 inh	Ecoli rRNA inh	E-selectin induc	DNA binding
O=C(COc1ccccc1/C=C\c1[nH]c(=O)[nH]c(=O)c1[N+](=O)[O-])Nc1ccccc1	–	–	-31	–	·
CC(C)CC#Cc1cnc2c(c1)C(=O)N([C@H](C)CO)C[C@H](C)[C@@H](CN(C)S(C)(=O)=O)O2	–	–	–	–	·
C[C@@H]1CCCCO[C@@H](CN(C)C(=O)Cc2ccccc2)[C@@H](C)CN([C@@H](C)CO)C(=O)c2cc(NS(=O)(=O)c3ccc(F)cc3)ccc2O1	64.3	–	–	–	–
O=C(CCCN1C(=O)S/C(=C\c2ccccc2)C1=O)NNC(=O)c1ccccc1O	74	–	–	–	–
CCCNC(=O)COC(=O)c1ccccc1C(=O)c1ccc(Cl)c([N+](=O)[O-])c1	55	106	–	·	·
Cc1cccc(/C=C(\c2nc3ccccc3[nH]2)S(=O)(=O)c2ccccc2)c1	71.4	?	–	–	–
COC(=O)C[C@@H]1CC[C@H]2[C@@H](COc3ccc(NC(=O)Nc4ccc(C#N)cc4)cc3C(=O)N2C)O1	–	–	–	–	·
COc1ccc(NC(=O)COC(=O)CCCOc2ccc(Cl)cc2Cl)cc1Cl	–	–	-22	·	·
CNC[C@@H]1Oc2ccc(N(C)C)cc2C(=O)N(C)C[C@H]1C	·	·	–	·	·
COc1ccc(/C=C2\SC(=S)N(CCCC(=O)Nc3ccc(O)cc3)C2=O)cc1	60.7	–	–	·	–
CC(C)NC(=O)N(C)C[C@@H]1Oc2c(NC(=O)Nc3cccc4ccccc34)cccc2C(=O)N([C@@H](C)CO)C[C@H]1C	–	–	–	–	·
CN1CCN(C(=O)C[C@@H]2C[C@@H]3c4cc(NC(=O)c5ccc6c(c5)OCO6)ccc4O[C@@H]3[C@@H](CO)O2)CC1	–	–	–	–	·
CC(C)C#Cc1cnc2c(c1)C(=O)N([C@@H](C)CO)C[C@@H](C)[C@H](CN(C)C(=O)Cc1ccncc1)O2	–	–	–	–	·
CC(C)NC(=O)N(C)C[C@@H]1Oc2cc(-c3cncnc3)ccc2S(=O)(=O)N([C@H](C)CO)C[C@@H]1C	–	–	–	–	·
CCCNC(=O)[C@@H]1[C@@H](CO)[C@@H]2Cn3c(ccc(-c4ccccc4)c3=O)[C@H]1N2C(=O)CC	54.9	–	–	–	–
COc1ccc(C(CCNCc2ccc(OC(C)C)cc2)C(C)C)cc1 (stereo not given)	70.4	–	-47.7	–	–
CCNC(=O)Nc1ccc2c(c1)C(=O)N(C)[C@H]1CC[C@H](CC(=O)NCCOC)O[C@H]1CO2	–	–	–	–	·
C[C@@H]1CN([C@H](C)CO)C(=O)c2cc(NC(=O)CCC(F)(F)F)ccc2O[C@@H](C)CCCCO[C@H]1CN(C)Cc1ccccc1	–	–	–	–	·
CC1(C)N=C(N)N=C(N)N1c1ccc(OCCCOc2ccccc2)c(Cl)c1	58.8	–	–	–	–
Cc1ccc2c(c1)C(=O)N1[C@H]3c4cc(Br)ccc4OC[C@@H]3[C@H](c3ccccc3)[C@]1(C)C(=O)N2	56	–	–	–	–
O=C(C[C@@H]1CC[C@H](NC(=O)Nc2ccccc2F)[C@@H](CO)O1)NCc1ccc(-c2ccccc2)cc1	–	–	–	–	·
CCCN(CC1CC1)C(=O)CSc1ncnc2sccc12	–	–	-18.3	–	·
CN1c2ccc(-c3cccc(C#N)c3)cc2[C@H]2[C@H](CCN2S(=O)(=O)c2cccc(F)c2)[C@H]1CO	–	–	–	–	·
C[C@@H]1CN([C@H](C)CO)C(=O)Cc2cc(NC(=O)c3ccncc3)ccc2O[C@@H]1CN(C)C(=O)NC1CCCCC1	–	–	–	–	·
O=C(COC(=O)[C@@H]1CCCN1C(=O)c1cccs1)Nc1ccc(Br)cc1	–	–	–	–	·
SMILES	EWS-Fli inh	LGR2 inh	Ecoli rRNA inh	E-selectin induc	DNA binding
CC=Cc1ccc2n(c1=O)C[C@H]1[C@H](CO)[C@@H](C(=O)N3CCN(C)CC3)N(Cc3ccccc3F)[C@@H]21 (mixture of isomers)	–	–	–	–	·
Cc1ccccc1S(=O)(=O)N1CC[C@@H]2[C@@H](CO)Nc3ccc(-c4ccc(C#N)cc4)cc3[C@@H]21	54.4	–	–	–	–
O=C(Nc1ccc(F)cc1)N[C@H]1CC[C@H](CCNC(=O)c2ccccc2F)O[C@H]1CO	–	–	–	–	·
COc1cccc(N2CCN(C(=O)c3ccc(CS(=O)c4ccc(Cl)cc4)o3)CC2)c1 (stereo not given)	56	–	–	·	·
C[C@H]1CCCCO[C@H](CN(C)Cc2ccc(C(F)(F)F)cc2)[C@@H](C)CN([C@@H](C)CO)C(=O)c2cc(NC(=O)Nc3ccccc3)ccc2O1	64.6	–	–	–	–
O=C(Nc1nc(-c2ccc(F)c(F)c2)cs1)c1ccc(OCC2CCCO2)cc1 (stereo not given)	73.9	–	–	·	–
Cc1ccc(S(=O)(=O)Nc2ccc3c(c2)C(=O)N([C@H](C)CO)C[C@H](C)[C@@H](CN(C)Cc2ccc(C(F)(F)F)cc2)OCCCC[C@H](C)O3)cc1	68.9	–	–	·	–
COc1ccc2c3c(n(C)c2c1)[C@H](CO)N(C(C)=O)CC31CCN(C(=O)Nc2ccc(F)cc2)CC1	·	·	–	·	·
CC(C)NC(=O)Nc1ccc2c(c1)C(=O)N([C@@H](C)CO)C[C@H](C)[C@@H](CN(C)C(=O)Nc1ccc(F)cc1)OCCCC[C@@H](C)O2	–	–	–	·	·
O=S(=O)(c1cccc(F)c1)N1CCC(CO)(Cc2cccc(F)c2)CC1	–	–	–	–	·
C[C@@H]1CN([C@H](C)CO)C(=O)c2cc(NC(=O)Cc3ccccc3)ccc2O[C@H]1CN(C)C(=O)Nc1ccc2c(c1)OCO2	–	–	–	–	·
CNC[C@H]1Oc2ccc(NC(=O)NC(C)C)cc2CC(=O)N(C)C[C@H]1C	·	·	–	·	·
CCOc1cc(N2CCC(O)CC2)ccc1Nc1ncc2c(n1)N(C)c1ccccc1C(=O)N2C	55	–	–	–	–
CCNC(=O)NC1c2ccccc2CSc2ccccc21 (stereo not given)	–	–	–	–	·
O=C(NCC[C@@H]1CC[C@H](NS(=O)(=O)c2ccccc2F)[C@@H](CO)O1)c1ccc(F)cc1	–	–	–	–	·
COC(=O)Cc1ccc(NC(=O)c2ccccc2Cl)cc1	66.4	–	–	·	–
COc1ccc(C(=O)Nc2ccncc2)c(OC)c1	–	–	–	·	·
CCC(C(=O)O)N1C(=O)/C(=C/C(C)=C/c2ccccc2)SC1=S (stereo not given)	–	–	–	–	·
C[C@H](O)C#Cc1ccc2c(c1)O[C@@H](CN(C)Cc1ccc(-c3ccccc3)cc1)[C@H](C)CN([C@@H](C)CO)S2(=O)=O	67.1!	–	–	–	–
C[C@H]1CN([C@@H](C)CO)C(=O)c2cc(NS(=O)(=O)c3cccs3)ccc2O[C@@H]1CN(C)C(=O)Nc1ccc2c(c1)OCO2	–	–	–	–	·
CC(C)c1cn([C@H]2C[C@@H]3O[C@H](CO)CC[C@@H]3O[C@@H]2CCc2ccc(C#CC3(O)CCCC3)cc2)nn1	–	·	·	·	·
C[C@H]1CN([C@@H](C)CO)S(=O)(=O)c2ccc(C#Cc3ccncc3)cc2O[C@@H]1CN(C)S(=O)(=O)c1ccccc1	53.4	–	–	–	–
N#CCCN1CCN(C(=S)c2ccc(-c3ccc(Cl)cc3)o2)CC1	·	–	-28	·	·
C[C@@H]1CN([C@@H](C)CO)C(=O)c2cc(NC(=O)Cc3cn(C)c4ccccc34)ccc2O[C@@H]1CN(C)Cc1ccc(C(=O)O)cc1	–	–	–	–	·
COc1ccc(CNC(=O)COC(=O)CCOc2ccccc2)cc1	·	–	·	–	·
COc1ccc(-c2ccc3c(c2)[C@H]2[C@H](CCN2S(=O)(=O)c2ccc(OC)cc2)[C@@H](CO)N3C)cc1	54.7	–	–	–	–
